# Assay results published in ChEMBL document CHEMBL5506013, “Mitochondria-Selective Dicationic Small-Molecule Ligand Targeting G-Quadruplex Structures for Human Colorectal Cancer Therapy” (J Med Chem, 2024).
# Calls of active or inactive are those of the source. The calls are words filed in the database; no cut-off is given here.
# Tests used:
# Quadruplex DNA [1] = assay: Binding affinity to mito 0.5-16 G4 DNA (unknown origin) assessed as dissociation constant measured upto 150 secs by isothermal titration calorimetry assay; format: nucleic-acid assay
# HCT-116 [2] = assay: Downregulation of mitochondrial respiratory chain complex I level in human HCT-116 cells at upto 4 uM measured after 48 hrs by Western blot analysis; format: functional, cell-based
# Quadruplex DNA [3] = assay: Binding affinity to Mito 0.5-16 G4 DNA (unknown origin) assessed as change in melting temperature at 5 uM by circular dichroism spectroscopic analysis; format: nucleic-acid assay
# [4] = Drug localization in human HCT-116 cells by measuring red foci at 4 uM incubated for 1 hr in presence of cyclosporin A by hoechst33342 staining based analysis; format: ADME, cell-based; settings: hct-116, 1 h
# Summary of the method: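 Pretreatment of live HCT116 cells: FCCP 1 uM for 20 min, cyclosporin A 1 uM for 24 h, DMOG 100 uM for 24 h, or MitoPDS at several concentrations for 3 h (applied after dye loading). Cells loaded with ligand 4 uM (excitation 488 nm) for 1 h and Hoechst33342 1 uM for 30 min. Red foci counted by confocal imaging in 100 cells. Mean ± SEM, t test.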
# Quadruplex DNA [5] = assay: Binding affinity to Mito 78 G4 DNA (unknown origin) assessed as change in melting temperature at 5 uM by circular dichroism spectroscopic analysis; format: nucleic-acid assay
# [6] = Drug localization in human HCT-116 cells overexpressing twinkle helicase by measuring red foci at 4 uM incubated for 1 hr by hoechst33342 staining based analysis; format: ADME, cell-based; settings: hct-116, 1 h
# HCT-116 [7] = assay: Downregulation of Ki67 expression level in human HCT-116 cells at upto 4 uM measured after 72 hrs by immunofluorescence analysis; format: functional, cell-based
# Summary of the method: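 HCT116 cells treated with ligand at 0-4 uM for 72 h. Lamin B1 and Ki67 imaged by immunofluorescence (excitation 635 nm), or lamin B1 probed on Western blot with β-actin as loading control.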
# MDA-MB-231 = assay: Antiproliferative activity against human MDA-MB-231 cells measured after 48 hrs by MTT assay; format: functional, cell-based; settings: MDA-MB-231, 48 h
# Summary of the method: (§1)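 Cells exposed to the ligands for 48 h. Viability was read by MTT, and the IC50 was derived from the response.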
# [8] = Toxicity in BALB/c nude mouse assessed as change in lymphocyte count at 5 mg/kg, iv administered every two days for 16 days; format: organism-based; settings: in vivo, 384 h, time 16 day
# Summary of the method: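 HCT116 xenograft-bearing male Balb/c nude mice (6/group) dosed iv at 5 mg/kg every two days or with PBS. Whole blood collected at sacrifice on day 16 for hematology parameters.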
# HCT-116 [9] = assay: Induction of mitochondrial dysfunction in human HCT-116 cells assessed as decrease in oxygen consumption rate at upto 4 uM incubated for 3 hrs by Seahorse XFe24 analyzer; format: functional, cell-based
# Summary of the method: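 Seahorse Mito-stress and glycolysis stress tests on HCT116 cells treated with ligand for 3 h. Oxygen consumption rate and extracellular acidification rate recorded.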
# HCT-116 [10] = assay: Downregulation of CYTB protein level in human HCT-116 cells at upto 4 uM incubated for 48 hrs by Western blot analysis; format: functional, cell-based
# HCT-116 [11] = assay: Upregulation of p21 level in human HCT-116 cells at upto 4 uM measured after 72 hrs by Western blot analysis; format: functional, cell-based
# Summary of the method: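 HCT116 cells exposed to the ligand at 0–4 µM for 72 h. Lysates were immunoblotted for p21 together with Lamin B1, p53, p16 and γ-H2A.x, with β-actin as the loading reference.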
# [12] = Toxicity in BALB/c nude mouse assessed as effect on kidney at 5 mg/kg, iv measured after 16 hrs post injection by H and E staining based analysis; format: organism-based; settings: in vivo
# [13] = Drug localization in human HCT-116 cells overexpressing […] by measuring red foci at 4 uM incubated for 1 hr by hoechst33342 staining based analysis; format: ADME, cell-based; settings: hct-116, 1 h
# HFF-1 = assay: Induction of morphological changes in human HFF-1 cells at 4 uM by microscopy based analysis; format: functional, cell-based
# Summary of the method: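 HCT116 and HFF1 cells treated with ligand at 4 uM alongside untreated controls. Morphology examined by microscopy at 100x.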
# HCT-116 [14] = assay: Antiproliferative activity against human HCT-116 cells measured after 48 hrs by MTT assay; format: functional, cell-based; settings: HCT-116, 48 h; summary of the method: as §1
# HCT-116 [15] = assay: Downregulation of mitochondrial respiratory chain complex-IV level in human HCT-116 cells at upto 4 uM measured after 48 hrs by Western blot analysis; format: functional, cell-based
# HCT-116 [16] = assay: Antitumor activity against human HCT-116 cells xenografted in Balb/c nude mouse model assessed as inhibition of tumor growth at 5 mg/kg, iv administered every two days for 16 days; format: functional, organism-based; settings: time 16.0 day
# Summary of the method: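 Male Balb/c nude mice carrying HCT116 xenografts, 6 per group. Dosing was intravenous every two days at 5 mg/kg, with a PBS-injected control group. Body weight and tumour growth were tracked. Tumours were excised and weighed after 16 days.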
# HCT-116 [17] = assay: Inhibition of cell proliferation in human HCT-116 cells at 4 uM measured after 7 days by colony formation assay relative to control; format: functional; settings: HCT-116, 168 h, time 7 day
# Summary of the method: (§2)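 Colony formation: HCT116 cells treated for 7 days at 0, 1, 2 or 4 uM, colonies counted and quantified; mean ± SD.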
# [18] = Drug localization in nucleus of human HCT-116 cells at 1 to 8 uM incubated for 1 hrs by hoechst33342 staining based live cell imaging analysis; format: ADME, subcellular; settings: hct-116, 1 h, dose 1-8 µM
# HCT-116 [19] = assay: Induction of ROS production in human HCT-116 cells assessed as upregulation of ROS level at upto 4 uM measured after 48 hrs in presence of MitoTEMPO by mito-sox staining based analysis; format: functional, cell-based
# HCT-116 [20] = assay: Downregulation of ND4L mRNA level in human HCT-116 cells at 0 to 4 uM measured after 48 hrs by qRT-PCR analysis; format: functional, cell-based; settings: dose 0-4 µM
# HCT-116 [21] = assay: Induction of cell senescence in human HCT-116 cells assessed by increase SA-beta-Gal positive cells at upto 4 uM measured after 72 hrs by SA-bet-gal assay
# HCT-116 [22] = assay: Downregulation of ND2 gene expression in human HCT-116 cells at 0 to 4 uM measured after 48 hrs by q-PCR analysis; format: functional, cell-based; settings: dose 0-4 µM
# Quadruplex DNA [23] = assay: Binding affinity to mito 55 G4 DNA (unknown origin) assessed as increase in fluorescence intensity by fluorescence spectrophotometric analysis; format: nucleic-acid assay
# Summary of the method: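 Oligonucleotides were pre-annealed at 95 °C for 10 min, then cooled slowly. Ligand (5 uM) was mixed with 20 uM DNA in buffer. Emission was collected over 550–800 nm, and enhancement was taken at 650 nm as F/F0.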
# HCT-116 [24] = assay: Antitumor activity against human HCT-116 cells assessed as increase in beta-galactosidase activity at upto 4 uM measured after 72 hrs relative to control; format: functional; settings: up to 4 µM
# Summary of the method: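 HCT116 cells were treated for 72 h across 0–4 uM. β-Galactosidase activity was then measured against untreated control. Data are given as mean ± SEM, with significance by t test.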
# HCT-116 [25] = assay: Inhibition of cell proliferation in human HCT-116 cells at upto 4 uM measured after 7 days by colony formation assay; format: functional, cell-based; settings: time 7.0 day; summary of the method: as §2
# HCT-116 [26] = assay: Induction of DNA damage in human HCT-116 assessed as increase in tail length at upto 4 uM incubated for 72 hrs in presence of MitoTEMPO by comet assay; format: functional, cell-based
structure (smiles),measurement,setting,value
C(=C\c1ccc2ccccc2[n+]1CCCCCCCC[n+]1c(/C=C/c2ccc(N3CCCCC3)cc2)ccc2ccccc21)/c1ccc(N2CCCCC2)cc1.[I-].[I-],Kd,Quadruplex DNA [1],0.06 µM
same,Activity,HCT-116 [2],Active
same,ΔTm,Quadruplex DNA [3],16.5 °C
same,Drug uptake,[4],Active
same,ΔTm,Quadruplex DNA [5],11.3 °C
same,Drug uptake,[6],Active
same,Activity,HCT-116 [7],Active
same,IC50,MDA-MB-231,34.6 µM
same,Activity,[8],Non-Toxic
same,Activity,HCT-116 [9],Active
same,Activity,HCT-116 [10],Active
same,Activity,HCT-116 [11],Active
same,Activity,[12],Non-Toxic
same,Drug uptake,[13],Active
same,Activity,HFF-1,Active
same,IC50,HCT-116 [14],3.4 µM
same,Activity,HCT-116 [15],Active
same,Activity,HCT-116 [16],Active
same,inhibition at 4 µM,HCT-116 [17],100%
same,Drug uptake,[18],Not Active
same,Activity,HCT-116 [19],inactive
same,Activity,HCT-116 [20],Active
same,Activity,HCT-116 [21],Active
same,Activity,HCT-116 [22],Active
same,Activity,Quadruplex DNA [23],Active
same,Activity,HCT-116 [24],17.63%
same,inhibition,HCT-116 [25],Active
same,Activity,HCT-116 [26],inactive
